From ChEMBL document CHEMBL5120949, “Optimization of Covalent MKK7 Inhibitors via Crude Nanomole-Scale Libraries” (J Med Chem, 2022)
≈ marks a conversion by molar mass, not a printed value.

Legend:
[1] = target: T1, Dual specificity mitogen-activated protein kinase kinase 7 (Homo sapiens) (UniProt O14733); assay: Binding affinity to N-terminal 6XHis-tagged recombinant MKK7 (117 to 423 residues) (unknown origin) assessed as protein labelling at 2 uM measured for 10 mins by LC/MS analysis relative to control
T1 sequence (whole entry): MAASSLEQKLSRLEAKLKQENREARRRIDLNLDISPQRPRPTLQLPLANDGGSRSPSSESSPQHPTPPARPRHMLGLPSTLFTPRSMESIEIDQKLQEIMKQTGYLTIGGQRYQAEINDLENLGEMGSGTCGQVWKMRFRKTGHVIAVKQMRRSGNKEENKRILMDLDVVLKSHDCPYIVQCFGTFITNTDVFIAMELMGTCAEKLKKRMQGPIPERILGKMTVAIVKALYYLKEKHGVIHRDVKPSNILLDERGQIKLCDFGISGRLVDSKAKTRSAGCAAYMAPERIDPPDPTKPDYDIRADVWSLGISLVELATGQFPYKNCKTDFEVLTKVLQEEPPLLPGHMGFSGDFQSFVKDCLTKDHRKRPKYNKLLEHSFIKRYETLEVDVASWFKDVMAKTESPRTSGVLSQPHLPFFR

[2] = target: T1, Dual specificity mitogen-activated protein kinase kinase 7 (Homo sapiens); assay: Inhibition of N-terminal 6XHis-tagged recombinant MKK7 (117 to 423 residues) in human U2OS cells assessed as reduction in JNK phosphorylation level at 13.8 uM incubated for 2 hrs by ICW detection method relative to control; format: cell-based
In short: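 U2OS cells plated on fibronectin-coated 384-well plates, 24 h. Crude CuAAC reaction mixtures diluted in PBS and given to cells at 13.89 μM final for 2 h. 0.2 M sorbitol added 40 min before fixation. Cells fixed, permeabilized and immunostained for phospho-JNK T183/Y185. The 800 nm signal was normalized to CellTag700 and compared with control wells.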

[3] = Stability of the compound in human plasma assessed as parent compound remaining; format: ADME, cell-free
[4] = Metabolic stability in human liver microsomes assessed as intrinsic clearance measured after 60 mins
[5] = Kinetic solubility of compound
[6] = Apparent permeability across apical to basolateral side in human Caco2 cells; conditions: Caco-2
[7] = target: T2, Dual specificity mitogen-activated protein kinase kinase 7 (Homo sapiens, UniProt O14733); assay: Inhibition of N-terminal 6XHis-tagged recombinant MKK7 (117 to 423 residues) in human U2OS assessed as reduction in c-Jun phosphorylation level incubated for 80 mins by Western blot analysis; format: cell-based
T2 sequence (O14733 whole entry): T1 sequence (whole entry)
In short: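 U2OS cells in six-well plates, media changed, then exposed to compound in 0.1% DMSO for 80 min. Sorbitol added to 0.2 M for 40 min. Lysates (35 μg protein) run on western blot against p-c-Jun (Ser63), with GAPDH as loading control. Bands quantified and EC50 taken from a sigmoidal dose–response fit with top fixed at 1 and bottom at 0.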

SMILES	Activity [1] [%]	inhibition [2] [%]	other results
C=CC(=O)N1CCC[C@@H](n2nc(-c3cn(-c4ccc(Br)cc4)nn3)c3c(N)ncnc32)C1	> 70	65	
C=CC(=O)N1CCC[C@@H](n2nc(-c3cn(CCc4ccccc4)nn3)c3c(N)ncnc32)C1	> 70	65	
C=CC(=O)N1CCC[C@@H](n2nc(-c3cn(-c4ccc(Cl)cc4O)nn3)c3c(N)ncnc32)C1	> 70	65	
C=CC(=O)Nc1cc(C(=O)NCc2cn(C3CCC3)nn2)cc(-c2n[nH]c3ccccc23)c1	> 70		
C=CC(=O)N1CCC[C@@H](n2nc(-c3cn(-c4ccc(C(=O)OC)cc4)nn3)c3c(N)ncnc32)C1	> 70	65	
C=CC(=O)N1CCC[C@@H](n2nc(-c3cn(-c4ccc(CO)c(F)c4)nn3)c3c(N)ncnc32)C1	> 70	65	
C=CC(=O)N1CCC[C@@H](n2nc(-c3cn(-c4ccc(C(C)=O)cc4)nn3)c3c(N)ncnc32)C1		65	Stability [3]: 70%; microsomal CLint at 1 h [4]: 154 µL/min/mg; solubility kinetic [5]: 8 µM (≈ 3.66 µg/mL); Papp A→B [6]: 20 ×10⁻⁶ cm/s
C=CC(=O)Nc1cc(C(=O)NCc2cn(-c3ccc(F)c(Cl)c3)nn2)cc(-c2n[nH]c3ccccc23)c1	> 70		
C=CC(=O)N1CCC[C@@H](n2nc(-c3cn(-c4ccc(OC)cc4)nn3)c3c(N)ncnc32)C1	> 70	65	
C=CC(=O)Nc1cc(C(=O)NCc2cn([C@@H]3CCCC[C@H]3OC)nn2)cc(-c2n[nH]c3ccccc23)c1 (racemic)	> 70		
C=CC(=O)N1CCC[C@@H](n2nc(-c3cn(CC(F)(F)c4ccccc4)nn3)c3c(N)ncnc32)C1		65	
C#CCNC(=O)c1cc(NC(=O)C=C)cc(-c2n[nH]c3ccccc23)c1	2		
C=CC(=O)N1CCC[C@@H](n2nc(-c3cn(CC(F)(F)c4ccc(Cl)cc4)nn3)c3c(N)ncnc32)C1	> 70	65	
C#Cc1nn([C@@H]2CCCN(C(=O)C=C)C2)c2ncnc(N)c12	> 70	65	
C=CC(=O)N1CCC[C@@H](n2nc(-c3cn(-c4cc(Br)ccc4O)nn3)c3c(N)ncnc32)C1	> 70	65	EC50 [7]: > 0.9 µM
C=CC(=O)Nc1cc(C(=O)NCc2cn(-c3ccccc3C)nn2)cc(-c2n[nH]c3ccccc23)c1	> 70		EC50 [7]: < 3 µM
C=CC(=O)N1CCC[C@@H](n2nc(-c3cn(C[C@H](O)c4ccc(Br)cc4)nn3)c3c(N)ncnc32)C1	> 70	65	
